Compound activity as filed in PubChem.
Hits are enriched below; roughly 2.2% of the tested compounds scored in any of these assays.
Jurkat NFkB inh = inhibitors of induced NF-kB luciferase reporter, primary screen, TCR NF-kB activation inhibitor project, cell-based, luminescence, uHTS | actives 0.53% (n = 330,000) | Jurkat, PMA/ionomycin-induced NF-kB luciferase reporter | inhibition, % at 4 µM; in the data active means inhibition above about 50%
FGF22 binding = binders of human FGF22 protein, primary screen, FGF22 synaptogenesis inhibitor project, biophysical, thermal shift, single point | Fibroblast growth factor 22 (Homo sapiens), Q9HCT0 | recombinant FGF22 thermal shift, SYPRO orange fluorescence; percent of sucrose octasulfate shift, DMSO zero | activity (Tm shift, normalised), % at 9.99 µM | actives 1.5% (n = 340,000) | AID 651658, 2012;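 active means mean Tm shift, scaled 0 neutral to 100 positive control, at about 1.3% or above, every replicate too, limit read from the data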
Target sequence (Q9HCT0 whole entry, looked up): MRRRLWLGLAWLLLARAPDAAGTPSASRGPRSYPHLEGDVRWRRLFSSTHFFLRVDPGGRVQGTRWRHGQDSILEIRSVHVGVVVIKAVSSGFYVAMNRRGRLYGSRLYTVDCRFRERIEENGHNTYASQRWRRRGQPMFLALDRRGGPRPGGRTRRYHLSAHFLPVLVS
NR2E3 ag-1 = NR2E3 agonists in two-hybrid cells, primary screen, cell-based, luminescence, CHO-S, Gal4-NCOR/VP16-NR2E3. luciferase. inhibition of corepressor binding, % at 3.98 µM. actives 0.35% (n = 360,000);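 active means inhibition above the mean of all tested compounds plus 3 SD, cut at about 70% in these data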;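 further: higher means lower luciferase signal from less NR2E3 corepressor binding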
Target sequence (Q9Y5X4 whole entry, looked up, the tested form may be a part): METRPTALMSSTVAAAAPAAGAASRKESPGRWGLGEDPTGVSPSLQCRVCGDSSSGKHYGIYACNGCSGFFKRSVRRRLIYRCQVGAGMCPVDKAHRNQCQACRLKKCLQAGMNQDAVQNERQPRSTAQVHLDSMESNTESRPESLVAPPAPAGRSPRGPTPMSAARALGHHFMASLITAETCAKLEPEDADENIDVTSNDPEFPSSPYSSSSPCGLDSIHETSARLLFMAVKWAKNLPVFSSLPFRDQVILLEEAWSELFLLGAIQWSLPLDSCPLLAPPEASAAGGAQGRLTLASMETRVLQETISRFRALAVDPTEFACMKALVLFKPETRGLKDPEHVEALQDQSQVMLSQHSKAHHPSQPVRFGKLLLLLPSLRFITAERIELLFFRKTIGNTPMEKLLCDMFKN
NR2E3 ag-2 = inhibitors of NR2E3-RetCOR corepressor binding, primary screen, NR2E3 agonist project, biochemical, TR-FRET, GST-NR2E3, biotin-RetCOR. Photoreceptor-specific nuclear receptor (Homo sapiens), Q9Y5X4. 1536-well. inhibition of corepressor binding, % at 4.78 µM. actives 0.12% (n = 320,000);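 active means percent inhibition above the cutoff of mean plus 3 SD of all tested compounds, set per screening campaign, cut at about 20% in these data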
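System: GST-tagged NR2E3 plus biotinylated RetCOR corepressor; Amount: 1.35 nM GST-tagged NR2E3 final; Dosing: single nominal compound dose of 4.8 µM; Schedule: 5 h incubation at 4 °C; Technique: TR-FRET with europium anti-GST and streptavidin-D2, 340 nm excitation; Controls: biotin wells as high control, 0.6% DMSO wells as low control.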
697 NFkB inh = inhibitors of PMA/ionomycin-induced NF-kB reporter, 697 cells, primary screen, B-cell NF-kB inhibitor project, cell-based, luminescence, uHTS; 697 B-cell NF-kB luciferase reporter, 16 h; inhibition, % at 4 µM; actives 0.33% (n = 330,000); in the data active means inhibition above about 35%
miR-122 sensor = miR-122 Renilla sensor signal increase in Huh7, primary screen, miR-122 inhibitor project, cell-based, single point, plate reader; Huh7 miR-122 Renilla luciferase sensor, 48 h; neutral wells = 0, positive control = 100; activation (reporter increase), % at 12.5 µM; actives 0.3% (n = 340,000); AID 602342, 2012;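 active means mean replicate activation score at least 90 and every replicate individually at or above 90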;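 further: higher luciferase means less miR-122 activity so hits act as miR-122 inhibitors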
Jurkat NFkB conf = PMA/ionomycin-induced NF-kB reporter inhibitors, Jurkat retest, confirmation, T-cell NF-kB inhibitor project, cell-based, luminescence, single concentration. actives 27% (n = 2,700). Jurkat NF-kB luciferase, 16 h. inhibition, % at 4 µM. shares compounds with Jurkat NFkB inh;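 active means inhibition reaching about 45% at 4 µM in either replicate, limit read from the data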
697 NFkB conf = PMA/ionomycin-induced NF-kB reporter inhibitors, 697 retest, confirmation, B-cell NF-kB inhibitor project, cell-based, luminescence, single concentration | shares compounds with 697 NFkB inh | 697 B-cell NF-kB luciferase, 16 h | inhibition, % at 4 µM | actives 35% (n = 2,000) | AID 449746, 2010; in the data active means inhibition mostly above about 28%, no sharp cut-off; inactive means mostly below about 22%
A number is an active result; 0 = inactive; - = no result shown.

SMILES	Jurkat NFkB inh	FGF22 binding	NR2E3 ag-1	NR2E3 ag-2	697 NFkB inh	miR-122 sensor	Jurkat NFkB conf	697 NFkB conf
CCCCCN(C(=O)CCC(=O)OCc1cccc(Br)c1)c1c(N)n(CCCC)c(=O)[nH]c1=O	0	0	0	0	35.2	0	-	0
COc1ccc(CN(C)C[C@H]2Oc3ccc(NC(=O)CCN4CCOCC4)cc3C(=O)N([C@@H](C)CO)C[C@@H]2C)cc1	-	0	-	-	-	0	-	-
O=C(/C=C/Nc1ccccc1)c1ccccc1	0	-	0	0	0	-	0	0
Cc1c(CCC(=O)O)c(=O)oc2cc3oc4c(c3cc12)CCCC4	0	0	0	0	40	0	-	35
O=C(/C=C/Nc1ccccc1)c1ccc(Cl)cc1Cl	0	0	0	0	0	-	0	0
COc1cccc(N/C=C/C(=O)c2ccc(C)cc2)c1	0	0	0	0	0	0	0	0
COc1ccccc1CNC(=O)C[C@@H]1CC[C@H]2[C@@H](COC[C@H](O)CN2C(=O)Nc2ccccc2)O1	-	0	-	-	-	0	-	-
COc1cccc(NC(=O)CSc2nnc(-c3ccc(C)cc3)o2)c1	0	0	0	0	0	-	0	-
O=C(Nc1ccc2c(c1)[C@@H]1C[C@@H](CC(=O)N3CCCCC3)O[C@@H](CO)[C@@H]1O2)c1cccnc1	-	-	-	-	-	0	-	-
Cc1ccn2c(c1)nc(=S)n2C(=O)c1ccccc1	0	0	0	0	0	-	-	0
CC(C)(C)c1ccc(/C=N/NC(=O)c2ccccn2)cc1	0	0	0	0	0	-	0	-
COc1cc(/C=N/N=C2\CC3CCC2(C)C3(C)C)ccc1O (stereo not given)	0	-	0	0	0	0	-	-
Cc1cc(C)n2nc(C(=O)Nc3ccc4c(c3)OCO4)cc2n1	0	-	0	0	0	0	0	-
COc1cccc(-c2cc3onc(-c4ccccc4)c3c(=O)n2C)c1	0	0	0	0	0	0	0	0
CNC[C@H]1Oc2c(NC(=O)C3CCOCC3)cccc2C(=O)N([C@@H](C)CO)C[C@H]1C	-	0	-	-	-	0	-	-
CC(=O)Nc1sc(NC(=O)c2ccc(C)cc2)nc1-c1cccs1	0	-	0	0	35.9	0	-	0
O=C(/C=C\Nc1ccccc1Br)c1ccc2c(c1)OCO2	0	0	0	0	0	-	0	0
c1cnc2ccc(-c3ccc4ncccc4c3)cc2c1	0	0	0	0	0	-	0	0
Cc1ccccc1S(=O)(=O)Cc1ccc(C(=O)N2CC(C)CC(C)C2)o1 (stereo not given)	0	0	0	0	0	0	-	-
COC(=O)c1sccc1N/N=C/c1cccc(OC)c1O	0	0	0	0	0	0	0	0
O=C(/C=C\Nc1cccc(F)c1)c1ccc2c(c1)OCO2	0	-	0	0	0	0	0	0
O=C(CCl)N(c1ccc(Cl)cc1)c1c[nH]c2ccccc12	71	-	0	0	80	0	0	36
COc1ccc(-n2ncc3c(N4CCC(C)CC4)ncnc32)cc1	0	0	0	0	0	0	0	0
NC(=O)c1ccccc1NC(=O)c1ccccc1Cl	0	0	0	0	0	0	-	-
C[C@H]1CCCCO[C@@H](CN(C)CC2CCCCC2)[C@@H](C)CN([C@@H](C)CO)C(=O)c2cc(NC(=O)Nc3ccccc3)ccc2O1	-	0	-	-	-	0	-	-
SMILES	Jurkat NFkB inh	FGF22 binding	NR2E3 ag-1	NR2E3 ag-2	697 NFkB inh	miR-122 sensor	Jurkat NFkB conf	697 NFkB conf
C[C@H]1CN([C@@H](C)CO)S(=O)(=O)c2ccc(C3=CCCC3)cc2O[C@H]1CN(C)Cc1ccncc1	-	0	-	-	-	0	-	-
O=C(CCl)N=c1sccn1Cc1ccc(Cl)cc1Cl	97	44	0	0	98	0	69	102
c1ccc2oc(-c3csc(N4CCOCC4)n3)cc2c1	0	0	0	0	0	0	0	-
CN(C)c1ncc(S(=O)(=O)c2ccccc2)c(-c2ccccc2Cl)n1	0	-	0	0	0	0	-	-
COc1ccc2cc3cc(C(=O)N4CCCCCC4)oc3nc2c1	0	-	0	0	0	0	-	0
CCOC(=O)c1ccc2c(c1)nc(-c1ccccn1)n2CC	0	0	0	0	0	0	0	-
CC[C@@]1(O)C(=O)OCc2c1cc1n(c2=O)Cc2cc3c(CN(C)C)c(O)ccc3nc2-1	73	0	0	0	0	0	95	0
Cc1cc(C(=O)Nc2ccc3ccccc3c2)c(C)o1	0	0	0	0	0	0	0	-
Cc1ccc(/C=C2/CCc3c([nH]c4ccccc34)C2=O)cc1	0	-	0	0	0	0	0	0
COc1cc(SC)ccc1C(=O)Nc1cccc(C)n1	0	0	0	0	0	0	0	-
O=C(Nc1ccc2nc3n(c(=O)c2c1)CCCCC3)c1c(F)ccc([N+](=O)[O-])c1F	73	0	0	0	0	0	0	0
CCCCCN(C(=O)CCC(=O)OCc1cccc(Cl)c1)c1c(N)n(CCCC)c(=O)[nH]c1=O	0	0	0	0	0	0	-	-
C[C@@H]1CN([C@@H](C)CO)C(=O)c2cc(NC(=O)Nc3ccc(C(F)(F)F)cc3)ccc2O[C@@H](C)CCCCO[C@@H]1CN(C)Cc1ccc(C(=O)O)cc1	-	0	-	-	-	0	-	-
COc1ccc(O)c(C(=O)CC(=O)c2ccc(F)cc2)c1	0	-	0	0	0	0	-	0
Cc1cc(S(=O)(=O)N2CCCCC2CCNC(=O)C(=O)NC2CC2)ccc1F (stereo not given)	0	0	0	0	0	-	-	-
CO[C@@H]1CN(C)C(=O)c2ccc(NS(=O)(=O)c3ccc(Cl)cc3)cc2OC[C@@H](C)N(C(=O)NC(C)C)C[C@@H]1C	-	0	-	-	-	0	-	-
CCOC(=O)c1sc2nc3c(cc2c1N)COC(C(C)C)C3 (stereo not given)	0	-	0	0	0	0	0	0
O=C(N/N=C/c1ccc([N+](=O)[O-])o1)c1cc(-c2ccc(-c3ccccc3)cc2)nc2ccccc12	0	0	0	0	0	-	0	0
